From ChEMBL document CHEMBL4819012, “Discovery of novel 2-aryl-3-sulfonamido-pyridines (HoAns) as microtubule polymerization inhibitors with potent antitumor activities” (Eur J Med Chem, 2021) come the findings set out here.

By IC50 is commonly meant the concentration at which inhibition is half-maximal.

Data set [1] deals with SW-620. The data set is described as follows: Induction of apoptosis in human SW-620 cells assessed as increase in cleaved PARP levels at 0.5 to 1 uM measured after 24 hrs by western blot assay. To be noted: dose 0.5-1 µM. Type of data set: functional, cell-based. The procedure, abridged:
(§1)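 RKO or SW620 cells at 4×10^5–5×10^5 per well treated with 0.5 and 1 µM for 24 h; lysed in SDS loading buffer, boiled, SDS-PAGE, PVDF transfer; probed with anti-Bax or anti-cleaved PARP (1:1000) overnight at 4 °C, HRP secondary, ECL detection; β-actin control.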

Data set [2] deals with SW-620. In words: Induction of cell cycle arrest in human SW-620 cells assessed as accumulation of cells in S phase at 1 uM measured after 24 hrs by PI staining based flow cytometry method (reference value: 46.12%). Type of data set: functional. (In general: A flow cytometer gives signals particle by particle.)
Data set [3] concerns RKO. In words: Induction of apoptosis in human RKO cells assessed as viable cells at 1 uM measured after 24 hrs by PI/Annexin V staining based flow cytometry assay (reference value: 96.6%). To be noted: read-out: Activity. Type of data set: functional.
The test system of data set [4] is SW-620. In words: Antiproliferative activity against human SW-620 cells assessed as cell viability measured after 72 hrs by MTS method. Type of data set: functional, cell-based. To be noted: SW-620, 72 h. The procedure, abridged: (§2)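 Log-phase cells plated at 5×10^3–6×10^3 per well for 24 h, then given graded compound concentrations in fresh medium for 72 h, five replicate wells. Medium replaced with medium containing 10% MTS, 30 min or more at 37 °C in dark; OD 490 nm read. IC50 by nonlinear regression; mean ± SD of at least three experiments.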
Background: Tetrazolium dyes change colour on reduction, which living cells bring about.

The test system of data set [5] is SW-620. In words: Induction of apoptosis in human SW-620 cells assessed as increase in Bax expression at 0.5 to 1 uM measured after 24 hrs by western blot assay. The conditions noted are these: dose 0.5-1 µM. Type of data set: functional, cell-based. The procedure, abridged: as §1
In data set [6] the test system is SW-620. In words: Induction of apoptosis in human SW-620 cells assessed as increase in ROS levels at 0.5 uM measured after 24 hrs by DCFH-DA staining based flow cytometry method relative to control. Type of data set: functional. The procedure, abridged: (§3)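 Cells at 5×10^5 per well exposed to 0.25 or 0.5 µM for 24 h, then loaded with 5 µM DCFH-DA in serum-free medium 30 min at 37 °C; washed, harvested, read by flow cytometry (ex 488/em 525 nm). ROS given as ratio of treated to control; at least three experiments.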

Data set [7] concerns SW-620. In words: Induction of apoptosis in human SW-620 cells assessed as late apoptotic cells at 1 uM measured after 24 hrs by PI/Annexin V staining based flow cytometry assay (reference value: 3.66%). Type of data set: functional.
Data set [8] relates to RKO. In words: Induction of cell cycle arrest in human RKO cells assessed as accumulation of cells in S phase at 1 uM measured after 24 hrs by PI staining based flow cytometry method (reference value: 49.66%). Type of data set: functional.
The test system of data set [9] is PANC-1. In words: Antiproliferative activity against human PANC-1 cells assessed as cell viability measured after 72 hrs by MTS method. Type of data set: functional, cell-based. To be noted: PANC-1, 72 h. In outline:
as §2

Data set [10] concerns SW-620. The data set is described as follows: Induction of cell cycle arrest in human SW-620 cells assessed as reduction in Cyclin B1 expression at 0.5 to 1 uM measured after 24 hrs by western blot assay. To be noted: dose 0.5-1 µM. Type of data set: functional, cell-based. The procedure, abridged:
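RKO or SW620 cells (4×10^5–5×10^5 per well) exposed to 0.5 or 1 μM or DMSO for 24 h. Lysed in SDS loading buffer, boiled, run on 8–15% SDS-PAGE and moved to PVDF. Blocked in 5% milk, probed overnight at 4 °C with anti-Cdc2 or anti-cyclin B1 (1:1000), β-actin as reference. HRP secondary and ECL detection. Done at least three times.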

The subject of data set [11] is RKO. In words: Induction of apoptosis in human RKO cells assessed as late apoptotic cells at 1 uM measured after 24 hrs by PI/Annexin V staining based flow cytometry assay (reference value: 0.81%). Type of data set: functional.
In data set [12] the test system is RKO. In words: Induction of cell cycle arrest in human RKO cells assessed as accumulation of cells in G2 phase at 1 uM measured after 24 hrs by PI staining based flow cytometry method (reference value: 10.79%). Type of data set: functional.
For data set [13], the system named is HUVEC. In words: Anti-vascular activity against human HUVEC cells assessed as wound closure at 1 uM measured after 24 hrs by wound closure assay (reference value: 71.8%). Type of data set: functional.
For data set [14], the system named is RKO. In words: Induction of apoptosis in human RKO cells assessed as increase in ROS levels at 0.5 uM measured after 24 hrs by DCFH-DA staining based flow cytometry method relative to control. Type of data set: functional. The procedure, abridged: as §3
Data set [15] deals with PANC-1. The data set is described as follows: Induction of cell cycle arrest in human PANC-1 cells assessed as accumulation of cells in G1 phase at 1 uM measured after 24 hrs by PI staining based flow cytometry method (reference value: 31.35%). Type of data set: functional.
Data set [16] concerns SW480. In words: Antiproliferative activity against human SW480 cells assessed as cell viability measured after 72 hrs by MTS method. Type of data set: functional, cell-based. The conditions noted are these: SW480, 72 h. The procedure, abridged:
as §2

Data set [17] concerns SK-BR-3. In words: Antiproliferative activity against human SK-BR-3 cells assessed as cell viability measured after 72 hrs by MTS method. The conditions noted are these: SK-BR-3, 72 h. Type of data set: functional, cell-based. The procedure, abridged:
as §2

The test system of data set [18] is RKO. The data set is described as follows: Induction of apoptosis in human RKO cells assessed as increase in cleaved PARP levels at 0.5 to 1 uM measured after 24 hrs by western blot assay. Type of data set: functional, cell-based. To be noted: dose 0.5-1 µM. In outline: as §1
In data set [19] the test system is SW-620. In words: Induction of apoptosis in human SW-620 cells assessed as early apoptotic cells at 1 uM measured after 24 hrs by PI/Annexin V staining based flow cytometry assay (reference value: 2.41%). Type of data set: functional.
The test system of data set [20] is RKO. The data set is described as follows: Antiproliferative activity against human RKO cells assessed as cell viability measured after 72 hrs by MTS method. Type of data set: functional, cell-based. The procedure, abridged:
as §2

Data set [21] relates to RKO. In words: Induction of apoptosis in human RKO cells assessed as necrotic cells at 1 uM measured after 24 hrs by PI/Annexin V staining based flow cytometry assay (reference value: 0.01%). Type of data set: functional.
In data set [22] the test system is PANC-1. In words: Induction of cell cycle arrest in human PANC-1 cells assessed as accumulation of cells in S phase at 1 uM measured after 24 hrs by PI staining based flow cytometry method (reference value: 65%). Type of data set: functional.
A short description of data set [23]: Toxicity against Athymic nude mouse xenografted with SW-620 cells assessed as changes in body weight at 25 mg/kg per two days, po measured after 20 days. Type of data set: organism-based. To be noted: in vivo, 480 h, time 20 day. In outline:
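Nude mice given 5×10^6 SW620 cells s.c. into the right armpit; at ~100 mm³ randomized (n = 6). Dosed orally at 25 mg/kg every 2 days in DMSO:corn oil 1:9 (100 μL) for 20 days; vehicle controls dosed on the same schedule. Body weight recorded every 2 days.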

In data set [24] the target is Tubulin (Homo sapiens) (UniProt P68371+Q9H4B7+P0DPH7+P68366+Q13509+Q71U36+P04350+Q3ZCM7+P07437+P68363+Q9BQE3+Q6PEY2+Q13885+Q9BVA1+Q9BUF5). The data set is described as follows: Inhibition of tubulin polymerization in human RKO cells assessed as fragmentation of microtubule at 1 uM measured 24 hrs by DAPI staining based immunoflourescence assay. Type of data set: cell-based. The procedure, abridged: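 RKO cells on coverslips (2.5×10^5 per well) incubated overnight, then treated for 24 h at 0.5 or 1 μM, DMSO, or 1 μM comparators. Fixed in cold methanol 10 min, permeabilized with 0.25% Triton X-100, blocked in 1% BSA at 4 °C overnight. Stained with anti-β-tubulin (1:100, 2 h RT) and Alexa Fluor 594 secondary (1:500, 1 h), nuclei with DAPI; imaged by fluorescence microscopy.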

Calls of active or inactive are those of the source. No cut-off for these calls is given here.

As for `COc1ccc(S(=O)(=O)Nc2cccnc2Nc2ccc(O)cc2)cc1` [ABT-751], the result in data set [1], in [5], in data set [10] and in [18] was Active. The Activity is 44.45% in [2]; 4.322% in [7]; 46.23% in [8]; 1.31% in data set [11]; 52.8% in data set [12]; 18% in data set [13]. In addition, the Activity in [15] was 31.44%; in [19] it was 8.35%; in [21], 0.1%; in data set [22] it was 33.13%; in data set [23], “Non-Toxic”. Besides, the viability at 1 µM in data set [3] turned out to be 88.4%. Besides, the half-inhibitory concentration (IC50) in data set [4] turned out to be 2.79 µM; in data set [9], 0.837 µM; in [16], 3.42 µM; in data set [17], 0.143 µM; in [20] it was 0.633 µM. For the same molecule, the “fold change (FC)” value in data set [6] is reported as 1.8; in [14], 2. The inhibition entry in data set [24] was “Active”.
Regarding `COc1ccc(S(=O)(=O)Nc2cccnc2-c2ccc(C#N)c(F)c2)cc1`, the result in data set [1], in [5], in data set [10] and in [18] was Active. The Activity was determined as 15.67% in data set [2]; 4.26% in data set [7]; 43.49% in data set [8]; 1.52% in data set [11]; 47.76% in [12]; 20.1% in [13]. For the same molecule, the Activity is reported as 2.04% in data set [15]; 10.09% in data set [19]; 0.17% in [21]; 40.54% in data set [22]; “Non-Toxic” in data set [23]. Further, in [3], the viability at 1 µM turned out to be 61%. Besides, the IC50 in data set [4] is 0.673 µM; in [9], 0.729 µM; in [16], 0.338 µM; in data set [17], 0.431 µM; in data set [20], 0.17 µM. For the same molecule, the “fold change (FC)” value in data set [6] and in data set [14] was 1.5 each time. In data set [24], the inhibition result is “Active”.
